viability, differential viability (reversal) and inhibition data for 21 compounds are collected here from PubChem BioAssay.

Assay [1] is described as follows: HUVEC growth inhibition – cell-based, human, primary screen (AID 575;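 active means viability at or below 30% in both replicate assays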;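 further: 100% = median of untreated cell wells with 0.1% DMSO on each plate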). The conditions noted are these: HUVEC proliferation, CellTiter-Glo luminescence, 72 h; at 10 µM; stronger effect = lower value. An outline of the steps: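 system = HUVEC primary cells | amount = 1250 cells/well | buffer or medium = supplemented EBM, 2% fetal bovine serum | dosing = single-point 10 µM, DMSO 0.1% final | times = 72 h compound incubation | detection = CTG luminescence | read-out = % viability relative to median vehicle-well signal on each plate | control set = vehicle and MePR control wells | format = collagen-coated 384-well format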
Background: Cellular ATP, detected with luciferase, serves as a proxy for viable cell number.

Assay [2] in a line: H69AR cell proliferation blockers – human, duplicate replicates, primary screen (AID 580;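 active means viability at or under a set limit in both replicates, limit being median viability minus 3 SD, cut at about 48% in these data, passing the limit was not always enough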;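 further: 100% = mean luminescence of untreated wells and 0% = no signal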). The conditions noted are these: H69AR lung tumor cells viability, ATP luminescence, 72 h; at 10 µM; stronger effect = lower value.
The nature of assay [3]: MRP1 drug-resistance reversers in H69AR cells – cell-based, doxorubicin co-treatment, pilot screen (AID 601). The following applies: CellTiter-Glo, 72 h, at 10 µM; for differential viability (reversal): stronger effect = higher value.
A short description of assay [4]: yeast transport mutant growth inhibition pilot in 384-well plates, post-Golgi transport modulator project (AID 636; in the data active means inhibition above about 31%). The conditions noted are these: absorbance 615 nm, about 18 h, stronger effect = higher value.
Assay [5] can be described thus: growth suppression of yeast trafficking mutant, preliminary HTS, modulators of trafficking downstream of Golgi apparatus project, 1536-format plate, OD 615 nm (AID 637; in the data active means inhibition above about 30%). The following applies: yeast transport mutant growth, absorbance 615 nm, 18 h; stronger effect = higher value.
[6] abbreviates: H69AR cells + 2 uM doxorubicin, measured here: viability with 2 uM doxorubicin, stronger effect = lower value.
The mark [7] stands for this setting: H69AR cells, compound alone cytotoxicity.

Activity calls are given as the source filed them.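 How the source made its calls, unless noted: active means viability loss from added drug above about 55%, and viability with drug at most 40%, in both replicates (limit read from the data, passing the limit was not always enough); inconclusive means both conditions met in only one replicate; inactive means neither replicate meets both conditions.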

The term viability denotes a read-out of living cells in per cent, often relative to untreated cells. One may read the inhibition as the relative decrease from the control value, in per cent.

`CC(C)(C)NC(=O)CN(C(=O)CS(=O)CC(=O)Nc1ccc(F)cc1)c1ccc(Cl)cc1` (configuration not stated): the viability in assay [1] is 95.2% (inactive); in assay [2], 98.9% (inactive); in assay [3] (setting [6]), 88.6%; in assay [3] (setting [7]), 98.9%. In assay [3] (H69AR cells + 2 uM doxorubicin), the differential viability (reversal) was 10.3% (inactive). The inhibition is -4.53% (inactive) in assay [4] and 21.9% (inactive) in assay [5].

As to `O=C(O)c1cccn2c(=O)c3ccccc3nc12`, the viability in assay [1] was 101% (inactive); in assay [2] it was 95.8% (inactive); in assay [3] (setting [6]) it was 91.4%; in assay [3] (setting [7]), 95.8%. Besides, the differential viability (reversal) in assay [3] (H69AR cells + 2 uM doxorubicin) was 4.45% (inactive). Moreover, the inhibition in assay [4] was -2.8% (inactive); in assay [5], -2.22% (inactive).

Regarding `Cc1ccc(C2C(C#N)=C(N)Oc3cc4c(cc32)OCO4)cc1` (configuration not stated), the viability in assay [1] was 48.4% (inactive); in assay [2] it was 10.2% (active); in assay [3] (setting [6]), 54.4%; in assay [3] (setting [7]) it was 10.2%. For the same compound, the differential viability (reversal) in assay [3] (H69AR cells + 2 uM doxorubicin) was -44.2% (inactive). In addition, the results for the inhibition in assay [4] and in assay [5] were -4.42% (inactive) and 1.27% (inactive), respectively.

`CCCOc1ccc(N2C(=O)CC(SCCN)C2=O)cc1` (configuration not stated): the viability in assay [1] was 88.2% (inactive); in assay [2], 108% (inactive); in assay [3] (setting [6]) it was 100%; in assay [3] (setting [7]) it was 108%. For the same compound, in assay [3] (H69AR cells + 2 uM doxorubicin), the differential viability (reversal) was 8.12% (inactive). For the same compound, the inhibition was -5.47% (inactive) in assay [4] and -3.02% (inactive) in assay [5].

On to `O=C(CSc1nnc(-c2ccncc2)o1)Oc1ccccc1`, for which the viability in assay [1] is 101% (inactive); in assay [2], 102% (inactive); in assay [3] (setting [6]) it was 85.9%; in assay [3] (setting [7]), 102%. The differential viability (reversal) in assay [3] (H69AR cells + 2 uM doxorubicin) is 15.9% (inactive). The inhibition was -6.4% (inactive) in assay [4] and 3.02% (inactive) in assay [5].

As to `COc1cccc(C(=O)Nc2ccc(NC(=O)C(C)(C)C)cn2)c1`, the viability was 96% (inactive) in assay [1], 76.2% (inactive) in assay [2], 73.5% in assay [3] (setting [6]) and 76.2% in assay [3] (setting [7]). Also, the differential viability (reversal) in assay [3] (H69AR cells + 2 uM doxorubicin) is 2.62% (inactive). Further, the inhibition is 2.34% (inactive) in assay [4] and -0.48% (inactive) in assay [5].

In the case of `COc1ccc(S(=O)(=O)NC(CC(=O)NCc2ccco2)c2ccco2)cc1` (configuration not stated), the viability is 99.7% (inactive) in assay [1], 103% (inactive) in assay [2], 81.3% in assay [3] (setting [6]) and 103% in assay [3] (setting [7]). Besides, the differential viability (reversal) in assay [3] (H69AR cells + 2 uM doxorubicin) is 22.1% (inactive). In addition, the inhibition in assay [4] was -2.08% (inactive); in assay [5], 4.29% (inactive).

As to `Nc1ccc(Sc2nnnn2-c2ccccc2)c(Cl)c1`, the viability in assay [1] is 101% (inactive); in assay [2] it was 92% (inactive); in assay [3] (setting [6]) it was 102%; in assay [3] (setting [7]) it was 92%. Further, in assay [3] (H69AR cells + 2 uM doxorubicin), the differential viability (reversal) is -9.96% (inactive). Moreover, the inhibition in assay [4] was -6.32% (inactive); in assay [5] it was -2.06% (inactive).

On to `Cc1ccc(N2CCN(C(=O)c3ccccc3)CC2)c(C)c1`, for which the viability was 114% (inactive) in assay [1], 91.1% (inactive) in assay [2], 84.4% in assay [3] (setting [6]) and 91.1% in assay [3] (setting [7]). Moreover, the differential viability (reversal) in assay [3] (H69AR cells + 2 uM doxorubicin) is 6.71% (inactive). In addition, the inhibition in assay [4] is -7.33% (inactive); in assay [5], 5.4% (inactive).

With `COc1ccccc1C(=O)Nc1ccccc1C(=O)N1CCCC1`, the viability was 92.3% (inactive) in assay [1], 96% (inactive) in assay [2], 84.1% in assay [3] (setting [6]) and 96% in assay [3] (setting [7]). For the same compound, the differential viability (reversal) in assay [3] (H69AR cells + 2 uM doxorubicin) was 11.9% (inactive). The figures for the inhibition in assay [4] and in assay [5] were -4.68% (inactive) and 1.27% (inactive), respectively.

Regarding `CCCCn1c(SCc2cccnc2)nc2c1c(=O)n(C)c(=O)n2C`, the viability was 121% (inactive) in assay [1], 92.8% (inactive) in assay [2], 79.2% in assay [3] (setting [6]) and 92.8% in assay [3] (setting [7]). Further, the differential viability (reversal) in assay [3] (H69AR cells + 2 uM doxorubicin) is 13.7% (inactive). The inhibition was -7.76% (inactive) in assay [4] and -2.86% (inactive) in assay [5].

For the compound `Cc1cccc(OCC(=O)Nc2ccccc2N2CCN(C(=O)C(C)C)CC2)c1C`, the viability in assay [1] is 88.3% (inactive); in assay [2], 88.8% (inactive); in assay [3] (setting [6]), 86%; in assay [3] (setting [7]) it was 88.8%. In addition, the differential viability (reversal) in assay [3] (H69AR cells + 2 uM doxorubicin) is 2.79% (inactive). For the same compound, the figures for the inhibition in assay [4] and in assay [5] were -1.95% (inactive) and 4.13% (inactive), respectively.

`Cc1c(N(C)C)nc2ccccc2c1N`: the viability in assay [1] is 83.8% (inactive); in assay [2] it was 84.4% (inactive); in assay [3] (setting [6]) it was 89.7%; in assay [3] (setting [7]) it was 84.4%. The differential viability (reversal) in assay [3] (H69AR cells + 2 uM doxorubicin) is -5.31% (inactive). Also, the results for the inhibition in assay [4] and in assay [5] were -4% (inactive) and 2.54% (inactive), respectively.

Consider `Nc1nc(-c2ccc(Cl)cc2)nn1C(=O)c1cccnc1`, for which the viability in assay [1] is 98.2% (inactive); in assay [2], 96.4% (inactive); in assay [3] (setting [6]), 95.5%; in assay [3] (setting [7]), 96.4%. Moreover, the differential viability (reversal) in assay [3] (H69AR cells + 2 uM doxorubicin) was 0.94% (inactive). The values for the inhibition in assay [4] and in assay [5] were 0.13% (inactive) and 4.29% (inactive), respectively.

Consider `CCOc1ccccc1N(CC(=O)N1CCOCC1)S(=O)(=O)c1ccccc1`, for which the viability in assay [1] was 108% (inactive); in assay [2] it was 99% (inactive); in assay [3] (setting [6]), 97.8%; in assay [3] (setting [7]), 99%. For the same compound, in assay [3] (H69AR cells + 2 uM doxorubicin), the differential viability (reversal) was 1.18% (inactive). Besides, the inhibition was 2.8% (inactive) in assay [4] and -4.76% (inactive) in assay [5].

For `O=C(c1noc2c1CCc1ccccc1-2)N1CCOCC1`, the viability is 95.6% (inactive) in assay [1], 96.4% (inactive) in assay [2], 90.3% in assay [3] (setting [6]) and 96.4% in assay [3] (setting [7]). Further, in assay [3] (H69AR cells + 2 uM doxorubicin), the differential viability (reversal) is 6.12% (inactive). For the same compound, the inhibition is -0.13% (inactive) in assay [4] and -2.86% (inactive) in assay [5].

On to `COc1ccccc1NC(=O)N1CCN(c2ccccc2F)CC1`, for which the viability was 108% (inactive) in assay [1], 93.8% (inactive) in assay [2], 74.3% in assay [3] (setting [6]) and 93.8% in assay [3] (setting [7]). Besides, the differential viability (reversal) in assay [3] (H69AR cells + 2 uM doxorubicin) is 19.5% (inactive). In addition, the inhibition in assay [4] is -5.87% (inactive); in assay [5], 1.11% (inactive).

As for `Cc1ccccc1C(=O)N1CCC(C(=O)Nc2ccc(S(=O)(=O)N3CCCC3)cc2)CC1`, the viability was 97.1% (inactive) in assay [1], 78.8% (inactive) in assay [2], 82.7% in assay [3] (setting [6]) and 78.8% in assay [3] (setting [7]). In addition, the differential viability (reversal) in assay [3] (H69AR cells + 2 uM doxorubicin) was -3.87% (inactive). Moreover, the results for the inhibition in assay [4] and in assay [5] were -4.55% (inactive) and -3.49% (inactive), respectively.

With `O=C(Nc1nc2ccc(S(=O)(=O)N3CCCC3)cc2s1)C1CCCO1` (configuration not stated), the viability in assay [1] is 109% (inactive); in assay [2] it was 97.7% (inactive); in assay [3] (setting [6]) it was 93.9%; in assay [3] (setting [7]), 97.7%. Besides, the differential viability (reversal) in assay [3] (H69AR cells + 2 uM doxorubicin) was 3.71% (inactive). The inhibition is -2.76% (inactive) in assay [4] and 0% (inactive) in assay [5].

In the case of `CCOc1ccccc1NC(=O)CCSc1nc2n[nH]c(C)c2c(=N)n1-c1ccccc1Cl`, the viability in assay [1] was 39.2% (inactive); in assay [2], 16.9% (active); in assay [3] (setting [6]), 16.4%; in assay [3] (setting [7]), 16.9%. Besides, in assay [3] (H69AR cells + 2 uM doxorubicin), the differential viability (reversal) was 0.49% (inactive). For the same compound, the inhibition in assay [4] is -3.03% (inactive); in assay [5], -3.5% (inactive).

`COc1ccc(-c2noc(C3CCCN(C(=O)CCc4ccccc4)C3)n2)cc1` (configuration not stated): the viability in assay [1] was 68.3% (inactive); in assay [2] it was 84.3% (inactive); in assay [3] (setting [6]), 90%; in assay [3] (setting [7]) it was 84.3%. Besides, in assay [3] (H69AR cells + 2 uM doxorubicin), the differential viability (reversal) is -5.7% (inactive). Further, the inhibition in assay [4] was -1.97% (inactive); in assay [5], 11.1% (inactive).
